The source of these data is publication PMC3037477 (Investigational New Drugs, 2009).

Series [1] in a line: LC-MS/MS detection of ETC and ETC-nucleotides in tumor and liver tissue. Format: in vivo, NMRI:nu/nu female mice. The settings on record: 2 h after administration. The method, boiled down: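 Subcutaneous HT-29 xenografts were grown in female NMRI nude mice. Tumour and liver were taken 2 h after prodrug administration. ETC and its nucleotides were quantified by LC-MS/MS in MRM mode (transition 268.2/112.2).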

The test system of another series is HT-29 xenograft. Nature of the series: In vivo antitumor effect in human HT-29 xenograft model. Also noted: species or system NMRI:nu/nu female mice. The settings on record: or., 40 mg/kg/inj. Put shortly:
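5-FU-resistant human HT-29 colon carcinoma cells were implanted subcutaneously in female nude mice. Dosing began at palpable tumour size on a q4dx3 schedule. Tumour volumes of treated mice (T) were compared with PBS-treated controls (C). Animals were killed once tumours exceeded 1 cm3.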
On the technique in general: In xenograft studies the graft and the host belong to different species.

Series [2] is described as follows: HPLC analysis of extracellular cleavage of prodrugs to nucleosides in the medium. It counts as in vitro ADME. The settings on record: after 24 h incubation with 100 µM prodrug. Put shortly: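 Cells were exposed to prodrug for 24 h. Medium above the cells was sampled after centrifugation, deproteinized with TCA and neutralized, then analysed by HPLC-UV for parent drug, FdUrd and ETC. Means of 3–5 independent experiments ± SEM.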

Series [3] is described as follows: In vivo toxicity in HT-29 xenograft mice. Also noted: species or system NMRI:nu/nu female mice. The settings on record: i.v. and oral treatment.
The target in series [4] is thymidylate synthase (TS) in intact FM3A/0 cells (Mus musculus, UniProt P07607). Nature of the series: TS in situ activity assay. Format: cell-based, murine. The conditions noted are these: 24 h exposure to 0.5 µM.
Chain of thymidylate synthase (TS) in intact FM3A/0 cells (P07607 whole entry): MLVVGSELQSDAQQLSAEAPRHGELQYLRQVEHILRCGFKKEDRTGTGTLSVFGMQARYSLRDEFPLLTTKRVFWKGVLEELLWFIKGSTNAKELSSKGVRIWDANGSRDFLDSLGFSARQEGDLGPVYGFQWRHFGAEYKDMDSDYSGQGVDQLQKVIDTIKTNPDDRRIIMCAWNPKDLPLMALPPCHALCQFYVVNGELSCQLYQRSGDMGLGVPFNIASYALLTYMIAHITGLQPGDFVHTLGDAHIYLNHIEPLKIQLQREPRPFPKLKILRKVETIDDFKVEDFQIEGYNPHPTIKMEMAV

Take `C#C[C@@]1(O)[C@@H](COP(=O)(O)OC[C@H]2O[C@@H](n3cc(F)c(=O)[nH]c3=O)C[C@@H]2O)O[C@@H](n2ccc(N)nc2=O)[C@@H]1O` [ETC-FdUrd, 3′-C-Ethynylcytidylyl-(5′➔5′)-5-fluoro-2′-deoxyuridine]: the “ETC and ETC-nucleotide accumulation in liver tissue” value in series [1] is given as “accumulated in the liver tissue”. In addition, the “ETC-nucleoside and ETC-nucleotide accumulation in tumor tissue” value in series [1] (HT-29 xenograft) is listed as “accumulated to a high extent in the tumor tissue”. Besides, the “Evaluation (in vivo activity)” value with HT-29 xenograft is given as “orally active”. Moreover, the “parent drug still present in the medium” value in series [2] is “More than 60%”. Further, in series [3], the haematological side effects result is given as “did not result in any haematological side effects”.

Take `O=c1[nH]c(=O)n([C@H]2C[C@H](O)[C@@H](CO)O2)cc1F` [FdUrd, 5-fluoro-2′-deoxyuridine]: in series [4], the “inhibition of thymidylate synthase (TS) in situ” value is reported as “inhibited almost completely”.
